Molecules are shown by their SMILES.

These results are taken from ChEMBL document CHEMBL1157930, “Design, synthesis, biological evaluation and computational investigation of novel inhibitors of dihydrofolate reductase of opportunistic pathogens” (Bioorg Med Chem, 2010).

For assay [1], the target named is T1, Bifunctional dihydrofolate reductase-thymidylate synthase (Toxoplasma gondii) (UniProt Q07422).
T1 sequence (whole entry): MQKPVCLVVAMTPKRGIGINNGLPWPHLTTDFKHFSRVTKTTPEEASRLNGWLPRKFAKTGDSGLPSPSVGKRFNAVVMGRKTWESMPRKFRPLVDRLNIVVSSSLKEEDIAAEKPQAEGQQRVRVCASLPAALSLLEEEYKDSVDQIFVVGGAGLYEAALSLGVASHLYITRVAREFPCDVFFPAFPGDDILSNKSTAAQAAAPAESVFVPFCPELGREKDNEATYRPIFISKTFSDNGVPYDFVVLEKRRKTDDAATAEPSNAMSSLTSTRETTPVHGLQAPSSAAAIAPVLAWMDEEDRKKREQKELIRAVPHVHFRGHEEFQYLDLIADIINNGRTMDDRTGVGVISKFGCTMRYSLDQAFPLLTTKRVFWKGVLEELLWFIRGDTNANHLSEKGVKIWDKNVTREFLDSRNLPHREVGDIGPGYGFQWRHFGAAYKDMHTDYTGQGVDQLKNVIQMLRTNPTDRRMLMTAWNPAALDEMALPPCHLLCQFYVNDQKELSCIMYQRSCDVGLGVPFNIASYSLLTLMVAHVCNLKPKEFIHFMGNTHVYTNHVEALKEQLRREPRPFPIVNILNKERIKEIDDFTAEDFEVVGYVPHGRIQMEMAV
Briefly: Inhibition of Toxoplasma gondii DHFR by continuous spectrophotometric assay. The gist of the method:
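Toxoplasma gondii DHFR was assayed continuously by spectrophotometry, following NADPH oxidation at 340 at 37 °C with saturating substrate and cofactor, in triplicate. […]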

Assay [2] addresses T1, Bifunctional dihydrofolate reductase-thymidylate synthase (Toxoplasma gondii). The assay is described as follows: Inhibition of Toxoplasma gondii DHFR at IC50 by continuous spectrophotometric assay. Also on record: concentration or dose not given beside the values. The gist of the method:
(§1)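 Continuous spectrophotometric assay of pathogen (pc, tg, ma) or rat liver DHFR. NADPH oxidation was followed at 340, at 37 °C, with substrate and cofactor both saturating. […]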

Assay [3] deals with T2, Dihydrofolate reductase (Mycobacterium avium) (UniProt O30463).
T2 sequence (whole entry): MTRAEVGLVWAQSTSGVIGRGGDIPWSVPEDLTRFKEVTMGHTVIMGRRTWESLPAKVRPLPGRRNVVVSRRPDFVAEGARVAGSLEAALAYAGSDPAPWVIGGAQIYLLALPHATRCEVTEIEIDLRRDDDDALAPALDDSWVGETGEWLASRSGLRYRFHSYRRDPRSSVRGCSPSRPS
The assay is described as follows: Inhibition of Mycobacterium avium DHFR at IC50 by continuous spectrophotometric assay. The gist of the method: as §1

Assay [4] addresses T3, Dihydrofolate reductase (Rattus norvegicus) (UniProt Q920D2).
T3 sequence (whole entry): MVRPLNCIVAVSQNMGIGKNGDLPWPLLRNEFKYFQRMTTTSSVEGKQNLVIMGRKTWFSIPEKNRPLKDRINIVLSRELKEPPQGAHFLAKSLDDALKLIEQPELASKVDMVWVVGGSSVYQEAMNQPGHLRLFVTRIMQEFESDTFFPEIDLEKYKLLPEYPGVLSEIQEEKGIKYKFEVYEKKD
The assay is described as follows: Inhibition of rat liver DHFR at IC50 by continuous spectrophotometric assay. The gist of the method:
as §1

The nature of assay [5]: Selectivity ratio of IC50 for rat liver DHFR to IC50 for Toxoplasma gondii DHFR. An outline of the steps:
(§2)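 The ratio is rat liver DHFR IC50 divided by pathogen DHFR IC50. Both IC50s come from triplicate continuous spectrophotometric assays following NADPH oxidation at 37 °C, with substrate and cofactor saturating.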

Assay [6] is described as follows: Selectivity ratio of IC50 for rat liver DHFR to IC50 for Mycobacterium avium DHFR. An outline of the steps: as §2
Assay [7] can be described thus: Selectivity ratio of IC50 for rat liver DHFR to IC50 for Pneumocystis carinii DHFR. An outline of the steps: as §2
Assay [8] addresses T4, Dihydrofolate reductase (Pneumocystis carinii) (UniProt P16184).
T4 sequence (whole entry): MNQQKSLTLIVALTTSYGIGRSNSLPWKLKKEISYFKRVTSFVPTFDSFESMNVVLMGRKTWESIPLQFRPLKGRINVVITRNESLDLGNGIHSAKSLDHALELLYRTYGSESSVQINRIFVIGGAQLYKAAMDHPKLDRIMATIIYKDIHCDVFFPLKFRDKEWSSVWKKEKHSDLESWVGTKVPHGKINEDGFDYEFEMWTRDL
The assay is described as follows: Inhibition of Pneumocystis carinii DHFR at IC50 by continuous spectrophotometric assay. The gist of the method: as §1

In turn, `Nc1nc(N)nc(CN2c3ccccc3CCc3ccccc32)n1` showed an Activity in assay [1] of 140 µM. Also, the inhibition was 10% in assay [2], 9% in assay [3] and 0% in assay [4].
For the molecule `Nc1nc(N)c2nc(CN3c4ccccc4C=Cc4ccccc43)cnc2n1`, the Activity in assay [1] stood at 0.043 µM. Besides, the results for the Ratio IC50 in assay [5] and in assay [6] were 102 and 367, respectively.
Take `Nc1ncc(CNc2cccc3ccccc23)c(N)n1`: in assay [1], the Activity was found to be 22.1 µM. The inhibition in assay [3] came out at 9%. Also, the IC50 selectivity ratio (rat liver / P. carinii DHFR) in assay [7] was determined as 0.85. Further, in assay [5], the Ratio IC50 was found to be 5.78.
For `Nc1ncc(CSc2nc3ccccc3o2)c(N)n1`, the Activity in assay [1] amounted to 160 µM. The IC50 selectivity ratio (rat liver / P. carinii DHFR) in assay [7] was 14.5. The Ratio IC50 in assay [5] was 3.25; in assay [6], 22.5.
In turn, `Cc1ccc(COc2ccc(C(=O)/C=C/c3cnc(N)nc3N)cc2)cc1` yielded an Activity in assay [1] of 117 µM. Further, the inhibition in assay [8] was 2%; in assay [2], 10%; in assay [3] it was 4%; in assay [4] it was 0%.
In turn, `Nc1ncc(CN2c3ccccc3CCc3ccccc32)c(N)n1` returned an Activity in assay [1] of 0.14 µM. In assay [7], the IC50 selectivity ratio (rat liver / P. carinii DHFR) was 1.89. In addition, the Ratio IC50 in assay [5] was 11.5; in assay [6] it was 14.4.
`Nc1cc(OCCN2c3ccccc3C=Cc3ccccc32)nc(N)n1`: in assay [1], the Activity was 3.35 µM. Moreover, in assay [4], the inhibition was found to be 39%. Also, the Ratio IC50 in assay [5] is greater than 35.8; in assay [6] it was greater than 51.4.
With `Nc1ncc(CN2c3ccccc3C=Cc3ccccc32)c(N)n1`, in assay [1], the Activity is 8.07 µM. The IC50 selectivity ratio (rat liver / P. carinii DHFR) in assay [7] was greater than 5. This molecule had an inhibition in assay [4] of 15%. In addition, the Ratio IC50 in assay [5] was greater than 16; in assay [6], greater than 20.
With `Nc1nc(N)nc(CN2c3ccccc3Sc3ccc(Cl)cc32)n1`, the Activity in assay [1] amounted to 397 µM. Moreover, the inhibition was 5% in assay [3] and 8% in assay [4].
`Nc1nc(N)nc(CN2c3ccccc3Sc3ccccc32)n1`: the Activity in assay [1] amounted to 143 µM. The values for the inhibition in assay [2], in assay [3] and in assay [4] were 15%, 4% and 16%, respectively.
`COc1ccc(C(=O)/C=C/c2cnc(N)nc2N)cc1`: in assay [1], the Activity was determined as 151 µM. Besides, the results for the inhibition in assay [8], in assay [2] and in assay [3] were 4%, 15% and 14%, respectively.
With `COc1ccc(NCc2cnc(N)nc2N)cc1`, the Activity in assay [1] came out at 44 µM. The inhibition in assay [2] was 7%; in assay [3], 0%; in assay [4] it was 0%.
Take `COc1cc(COc2cc(N)nc(N)n2)cc(OC)c1OC`: in assay [1], the Activity came out at 145 µM. The inhibition in assay [8] was found to be 0%; in assay [2] it was 10%; in assay [3] it was 12%; in assay [4], 12%.
In assay [1], `CN(Cc1cnc(N)nc1N)c1cccc2ccccc12` yielded an Activity of 3.49 µM. Further, the IC50 selectivity ratio (rat liver / P. carinii DHFR) in assay [7] turned out to be 4.79. Also, the Ratio IC50 in assay [5] is 52.7; in assay [6], 209.
In the same order, the values of `Nc1nc(N)c2cc(COC(=O)c3c4ccccc4cc4ccccc34)ccc2n1` are 0.67 µM, 0.43, 0.31 and 0.21.
For the molecule `Nc1ncc(COS(=O)(=O)c2ccc3ccccc3c2)c(N)n1`, in assay [1], the Activity was 124 µM. The inhibition in assay [2] was determined as 13%; in assay [3] it was 15%; in assay [4], 0%. For the same molecule, in assay [7], the IC50 selectivity ratio (rat liver / P. carinii DHFR) is greater than 15.7.

By inhibition is commonly meant the share of the control response that was lost under treatment.
